Reference: ChEMBL document CHEMBL1287677, “Antimalarial histone deacetylase inhibitors containing cinnamate or NSAID components” (Bioorg Med Chem Lett, 2010)
Calls of active or inactive are those of the source. The calls are words filed in the database; no cut-off is given here.

What was measured:
[1] = system: Plasmodium falciparum; test: Antimalarial activity against drug-sensitive ring-stage Plasmodium falciparum 3D7 infected in human O+ erythrocytes assessed as inhibition of parasite growth by [3H]hypoxanthine incorporation assay; format: functional, organism-based
[2] = target: T1, Histone deacetylase (Plasmodium falciparum 3D7) (UniProt Q7K6A1); test: Inhibition of trophozoite stage of Plasmodium falciparum 3D7 HDAC1 in infected-human erythrocytes assessed as histone H4 hyperacetylation at 20 to 100 nM after 3.5 hrs by Western blot analysis; format: cell-based
T1 sequence (whole entry): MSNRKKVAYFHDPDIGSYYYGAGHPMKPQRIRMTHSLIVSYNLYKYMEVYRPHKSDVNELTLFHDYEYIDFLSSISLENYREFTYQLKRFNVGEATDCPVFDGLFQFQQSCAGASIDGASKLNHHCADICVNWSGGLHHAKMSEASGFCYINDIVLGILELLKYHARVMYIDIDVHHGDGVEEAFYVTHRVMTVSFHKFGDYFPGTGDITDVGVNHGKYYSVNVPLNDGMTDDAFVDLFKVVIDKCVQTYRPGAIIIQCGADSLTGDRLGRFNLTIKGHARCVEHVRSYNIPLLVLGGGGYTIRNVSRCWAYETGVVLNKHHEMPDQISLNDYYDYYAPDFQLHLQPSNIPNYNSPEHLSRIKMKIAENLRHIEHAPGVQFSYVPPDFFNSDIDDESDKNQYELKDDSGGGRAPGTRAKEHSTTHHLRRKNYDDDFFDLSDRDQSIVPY
How it was run: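 P. falciparum 3D7-infected erythrocytes exposed to 20 and 100 nM compound for 3.5 h. Vehicle controls (0.1% DMSO) sampled at start and at 3.5 h. Total protein extracted and run on 15% SDS–PAGE. Histone H4 hyperacetylation read by Western blot with polyclonal anti-tetra-acetyl histone H4 antiserum. Loading checked by Coomassie staining of a matched gel.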

[3] = target: T1, Histone deacetylase (Plasmodium falciparum 3D7); test: (§1) Inhibition of Plasmodium falciparum 3D7 HDAC1 in infected-human erythrocytes assessed as histone H4 hyperacetylation after 1.5 hrs by SDS-PAGE analysis; format: cell-based
[4] = target: T2, Histone deacetylase (Plasmodium falciparum 3D7, UniProt Q7K6A1); test: as §1; format: cell-based
T2 sequence (Q7K6A1 whole entry): T1 sequence (whole entry)

[5] = Selectivity index, ratio of IC50 for human NFF to IC50 for drug-sensitive ring-stage Plasmodium falciparum 3D7
How it was run: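 Ratio computed as NFF IC50 divided by 3D7 IC50. Each IC50 is the mean of three experiments.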

[6] = Selectivity index, ratio of IC50 for human HeLa cells to IC50 for drug-sensitive ring-stage Plasmodium falciparum 3D7; format: toxicity, cell-based; details: read-out: Selectivity Index
[7] = system: NFF; test: Cytotoxicity against human NFF after 96 hrs by sulforhodamine B assay; format: cell-based

COc1cc(/C=C/C(=O)N[C@@H](CCCCCC(=O)NO)C(=O)Nc2cccc3cccnc23)cc(OC)c1O
IC50 [1]: 14 nM
IC90 [1]: 26 nM

O=C(CCCCC[C@H](NC(=O)Cc1ccccc1Nc1c(Cl)cccc1Cl)C(=O)Nc1cccc2cccnc12)NO
IC50 [1]: 65 nM
IC90 [1]: 119 nM

O=C(/C=C/c1cccc(OC/C=C/c2ccccc2)c1)N[C@@H](CCCCCC(=O)NO)C(=O)Nc1cccc2cccnc12
IC50 [1]: 400 nM
IC90 [1]: 805 nM

O=C(/C=C/c1ccco1)N[C@@H](CCCCCC(=O)NO)C(=O)Nc1cccc2cccnc12
IC50 [1]: 15 nM
IC90 [1]: 27 nM

COc1ccc(CCNC(=O)[C@H](CCCCCC(=O)NO)NC(=O)c2ccc(N(C)C)cc2)cc1OC
IC50 [1]: 101 nM

CC(C)c1ccc(NC(=O)[C@H](CCCCCC(=O)NO)NC(=O)c2ccc(N(C)C)cc2)cc1
IC50 [1]: 22 nM

O=C(/C=C/c1ccc(OC/C=C/c2ccccc2)cc1)N[C@@H](CCCCCC(=O)NO)C(=O)Nc1cccc2cccnc12
IC50 [1]: 453 nM
IC90 [1]: 827 nM

CN(C)c1ccc(C(=O)N[C@@H](CCCCCC(=O)NO)C(=O)Nc2ccccc2Cc2ccccc2)cc1
IC50 [1]: 5 nM
inhibition [2]: Active

O=C(CCCCC[C@H](NC(=O)c1cc2ccccc2[nH]1)C(=O)Nc1cccc2cccnc12)NO
inhibition [3]: Dose-dependent effect
IC50 [4]: 78 nM

O=C(/C=C/c1ccc(OCc2ccc(Br)cc2)cc1)N[C@@H](CCCCCC(=O)NO)C(=O)Nc1cccc2cccnc12
IC50 [1]: 357 nM
IC90 [1]: 687 nM

COc1ccc(/C=C/C(=O)N[C@@H](CCCCCC(=O)NO)C(=O)Nc2cccc3cccnc23)cc1OC
IC50 [1]: 34 nM
IC90 [1]: 61 nM

O=C(CCCCC[C@H](NC(=O)c1ccccc1O)C(=O)Nc1cccc2cccnc12)NO
IC50 [1]: 115 nM
IC90 [1]: 214 nM

CC(C)CCOc1ccc(/C=C/C(=O)N[C@@H](CCCCCC(=O)NO)C(=O)Nc2cccc3cccnc23)cc1
IC50 [1]: 217 nM
IC90 [1]: 536 nM

O=C(/C=C/c1ccc(Oc2ccccc2)cc1)N[C@@H](CCCCCC(=O)NO)C(=O)Nc1cccc2cccnc12
IC50 [1]: 156 nM

Cc1cccc(Nc2ccccc2C(=O)N[C@@H](CCCCCC(=O)NO)C(=O)Nc2cccc3cccnc23)c1C
IC50 [1]: 51 nM
IC90 [1]: 89 nM

CC(C(=O)N[C@@H](CCCCCC(=O)NO)C(=O)Nc1cccc2cccnc12)c1ccc(-c2ccccc2)c(F)c1 (stereo partly specified)
IC50 [1]: 42 nM
IC90 [1]: 76 nM

CN(C)c1ccc(C(=O)N[C@@H](CCCCCC(=O)NO)C(=O)Nc2cccc3cccnc23)cc1
Selectivity Index [5]: 30
selectivity ratio [6]: 17

CCCCOc1ccc(/C=C/C(=O)N[C@@H](CCCCCC(=O)NO)C(=O)Nc2cccc3cccnc23)cc1
IC50 [1]: 184 nM
IC90 [1]: 373 nM

CC1=C(CC(=O)N[C@@H](CCCCCC(=O)NO)C(=O)Nc2cccc3cccnc23)c2cc(F)ccc2C1=Cc1ccc(S(C)=O)cc1 (stereo partly specified)
IC50 [1]: 35 nM
IC90 [1]: 35 nM

Cc1ccc(C(=O)c2ccc(CC(=O)N[C@@H](CCCCCC(=O)NO)C(=O)Nc3cccc4cccnc34)n2C)cc1
IC50 [1]: 47 nM
IC90 [1]: 102 nM

CC(C)CCOc1cccc(/C=C/C(=O)N[C@@H](CCCCCC(=O)NO)C(=O)Nc2cccc3cccnc23)c1
IC50 [1]: > 1000 nM
IC90 [1]: > 1000 nM

CC(C(=O)N[C@@H](CCCCCC(=O)NO)C(=O)Nc1cccc2cccnc12)c1ccc(N2Cc3ccccc3C2=O)cc1 (stereo partly specified)
IC50 [1]: 32 nM
IC90 [1]: 65 nM

Cc1ccc(COc2ccc(/C=C/C(=O)N[C@@H](CCCCCC(=O)NO)C(=O)Nc3cccc4cccnc34)cc2)cc1
IC50 [1]: 153 nM
IC90 [1]: 375 nM

COc1cc(/C=C/C(=O)N[C@@H](CCCCCC(=O)NO)C(=O)Nc2cccc3cccnc23)cc(OC)c1OC
IC50 [1]: 52 nM

O=C(/C=C/c1cccc(Br)c1)N[C@@H](CCCCCC(=O)NO)C(=O)Nc1cccc2cccnc12
IC50 [1]: 50 nM

COc1ccc2cc([C@H](C)C(=O)N[C@@H](CCCCCC(=O)NO)C(=O)Nc3cccc4cccnc34)ccc2c1
IC50 [1]: 14 nM
IC90 [1]: 24 nM
Selectivity Index [5]: 12
IC50 [7]: 169 nM
selectivity ratio [6]: 17
inhibition [2]: Active

CN(C)c1ccc(C(=O)N[C@@H](CCCCCC(=O)NO)C(=O)Nc2cccc3ccccc23)cc1
IC50 [1]: 21 nM

O=C(/C=C/c1ccccc1)N[C@@H](CCCCCC(=O)NO)C(=O)Nc1cccc2cccnc12
inhibition [3]: Dose-dependent effect
IC50 [4]: 87 nM

COc1ccc2[nH]c(C)c(CC(=O)N[C@@H](CCCCCC(=O)NO)C(=O)Nc3cccc4cccnc34)c2c1
IC50 [1]: 13 nM
IC90 [1]: 22 nM
Selectivity Index [5]: 20
IC50 [7]: 260 nM
selectivity ratio [6]: 17
inhibition [2]: Active

C[C@@H]1CC[C@H]2[C@@H](C)C(=O)O[C@@H]3O[C@@]4(C)CC[C@@H]1[C@]32OO4
inhibition [2]: inactive
